# Experimental data taken from PubChem BioAssay.
# Active and inactive are the calls of the source.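 How the source made its calls, unless noted: active means GFP response above 150% of the DMSO level; inconclusive means fewer than 70 events counted for a yeast strain; inactive means the rest.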
# Key:
# [1] = RPL19A-GFP modulators, yeast TOR pathway, confirmation, cell-based, S. cerevisiae, flow cytometry, cherry picks, mother/daughter gates (AID 2270;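 active means GFP response below 50% of the DMSO control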); conditions: S. cerevisiae RPL19A-GFP strain, 3 h, at 10 µM, stronger effect = lower value, 100 = same GFP as DMSO wells
# [2] = LAP4-GFP expression modulators in yeast, confirmation, cell-based, cherry picks, flow cytometry, mother/daughter gates (AID 2271;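 active means GFP response above 150% of the DMSO control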;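 further: ratio of sample to DMSO plate mean so 100% equals DMSO level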); conditions: S. cerevisiae LAP4-GFP strain, 3 h, at 10 µM, stronger effect = higher value, 100 means same as DMSO control
# How it was run: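 Test system: GFP-fusion yeast strain / Amount: 0.2 OD600 cells / Buffer or medium: SC medium / Dosing: 10 µM single dose / Incubation: compound exposure 3 h at 30 °C, end-over-end rotation / Detection: HT flow cytometry, GFP fluorescence channel / Evaluation: median GFP fluorescence as percent of plate-mean DMSO wells / Control set: DMSO-only negative wells, rapamycin 400 ng/mL positive wells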
# [3] = modulators of MEP2-GFP levels in yeast, confirmation, S. cerevisiae, flow cytometry GFP, cherry picks (AID 2272;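 active means GFP response above 150% of the DMSO control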;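 further: ratio of well signal to plate DMSO mean so 100% equals DMSO level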); conditions: S. cerevisiae MEP2-GFP strain, 3 h, at 10 µM, stronger effect = higher value
# [4] = AGP1-GFP expression modulators, hit retest, confirmation, cell-based, flow cytometry, S. cerevisiae, cherry picks (AID 2273);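 further: median GFP channel fluorescence over the whole cell population gate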; conditions: S. cerevisiae AGP1-GFP strain, 3 h, at 10 µM
# [5] = modulators of CIT2-GFP expression in yeast, confirmation, S. cerevisiae, GFP fusion, cherry picks, mother/daughter gates (AID 2274); conditions: S. cerevisiae CIT2-GFP strain, flow cytometry, 3 h, at 10 µM, stronger effect = higher value
# [6] = measured here: daughter cell gate
# [7] = measured here: mother cell gate
# [8] = measured here: daughter cell gate response
# [9] = measured here: mother cell gate response
Structure (SMILES),GFP response vs DMSO [1],"GFP response vs DMSO [1, 6] [%]","GFP response vs DMSO [1, 7] [%]",GFP response relative to DMSO [2],"GFP response relative to DMSO [2, 8] [%]","GFP response relative to DMSO [2, 9] [%]",GFP response vs DMSO [3],"GFP response, % of DMSO [4]","GFP response, % of DMSO [5]","GFP response, % of DMSO [5, 6] [%]","GFP response, % of DMSO [5, 7] [%]"
CCc1ccc(OCC(=O)NNC(=S)NC(=O)C2CC2)c(Br)c1,82.8% (inactive),97.6,70.1,204% (active),164,203,126% (inactive),90.5% (inactive),115% (inactive),110,105
CCc1c(C)c2cc(Cl)c(O)c(CN(C)C)c2oc1=O,95.1% (inactive),95.6,94.8,95.3% (inactive),99,93.4,106% (inactive),93.9% (inactive),95.8% (inactive),95.8,94.9
O=C(O)CSC1CC(=O)N(c2cccc(Cl)c2)C1=O (stereo not drawn),96.7% (inactive),97.3,94.6,104% (inactive),101,104,110% (inactive),101% (inactive),104% (inactive),105,104
CN1CCN(CC(=O)N2CCn3c4c(c5cc(C6CCCCC6)ccc53)CCCC42)CC1 (stereo not drawn),90.7% (inactive),86.4,92.7,116% (inactive),109,119,108% (inactive),95.8% (inactive),90.7% (inactive),89,88.6
CCCc1ccc(C(=O)N2CCN(c3ccccc3OCC)CC2)cc1,99.1% (inactive),98.8,99.2,95.3% (inactive),93.6,93.6,97.5% (inactive),96.9% (inactive),96.4% (inactive),96.4,94.5
COc1ccc2cc(-c3cc(C(=O)O)c4ccccc4n3)ccc2c1,98.6% (inactive),95.9,98.2,99.8% (inactive),100,101,107% (inactive),96.5% (inactive),145% (inactive),128,152
CS(=O)(=O)c1nc(-c2cccs2)cc(C(F)(F)F)n1,93% (inactive),95.2,88.6,176% (active),164,180,143% (inactive),118% (inactive),94.4% (inactive),99.2,89.5
COc1ccccc1-c1nnc(NC(=O)c2ccc(S(=O)(=O)N(C)C)cc2)o1,99.2% (inactive),98.6,98.7,111% (inactive),112,109,119% (inactive),93.3% (inactive),105% (inactive),106,106
CCOC(=O)Cn1cc(/C=C/[N+](=O)[O-])c2ccccc21,95.8% (inactive),92.7,93.5,160% (active),153,157,99.3% (inactive),95% (inactive),88.9% (inactive),92.3,83.7
CCCOc1ccc(C(=O)NNC(=S)NC(=O)c2ccco2)cc1,124% (inactive),111,110,175% (active),148,167,137% (inactive),131% (inactive),134% (inactive),132,121
O=C1c2ccsc2SCCN1Cc1ccccc1,93.8% (inactive),92.9,94.8,112% (inactive),109,114,94.1% (inactive),101% (inactive),92.6% (inactive),91.7,90.2
O=C(NNC(=S)NC(=O)c1cn(-c2ccccc2)nc1-c1ccccc1)c1ccncc1,98% (inactive),101,94.8,143% (inactive),125,146,101% (inactive),99.5% (inactive),98.6% (inactive),103,96
CCCCCCCCC/C(=N\O)c1ccccn1,85% (inactive),81.4,82.6,214% (active),170,213,108% (inactive),89.3% (inactive),97.2% (inactive),90.5,97.1
Cc1onc(-c2c(Cl)cccc2Cl)c1NC(=O)NNc1c(Cl)cncc1Cl,99.8% (inactive),99.4,99.2,103% (inactive),102,100,100% (inactive),97.2% (inactive),99.7% (inactive),101,97.3
CCc1ccc(C(=O)COC(=O)c2n[nH]c3ccccc23)cc1,95.8% (inactive),97.3,94,102% (inactive),101,104,101% (inactive),101% (inactive),101% (inactive),97.6,102
COC(=O)COc1ccc(S(=O)(=O)N2CCc3ccccc3C2)cc1,101% (inactive),100,103,101% (inactive),102,101,97.8% (inactive),99.4% (inactive),99.1% (inactive),96.5,101
O=C(CCS(=O)(=O)Cc1ccccc1F)NCCc1ccc(Cl)cc1,97.8% (inactive),102,93.7,101% (inactive),99,101,101% (inactive),99.1% (inactive),100% (inactive),99.3,99.3
C=CCOc1cccc(C(=O)/C=C2/C(=O)Nc3ccccc32)c1,102% (inactive),97.9,98.8,114% (inactive),107,117,112% (inactive),105% (inactive),102% (inactive),103,98.1
CCc1nnc(NC(=O)c2nc(S(=O)(=O)Cc3cccc(C)c3)ncc2Cl)s1,93.9% (inactive),93.1,92.7,105% (inactive),102,102,104% (inactive),105% (inactive),99.3% (inactive),100,98
CCc1oc2ccccc2c1C(=O)CCN1CCCCC1,99.6% (inactive),98.4,99.6,102% (inactive),99.1,103,101% (inactive),101% (inactive),98.8% (inactive),99.2,96.8
[O-][n+]1cccc2c(Br)cc(Br)c(O)c21,98.2% (inactive),99.6,95.6,258% (active),215,251,178% (active),112% (inactive),101% (inactive),103,95.7
O=C(/C=C/c1ccnc2ccccc12)c1cccs1,101% (inactive),98.8,99.5,172% (active),156,171,126% (inactive),112% (inactive),90.7% (inactive),94.6,84
S=C(Sc1ccc(Cl)cc1)Sc1ccc(Cl)cc1,97.6% (inactive),93.2,95.1,112% (inactive),108,115,112% (inactive),110% (inactive),112% (inactive),105,107
